For 41 compounds, Activity, logP and IC50 results are on record in ChEMBL document CHEMBL1152497, “Ligand-based design and synthesis of novel sodium channel blockers from a combined phenytoin-lidocaine pharmacophore” (Bioorg Med Chem, 2009).

Structures can show the parent of a compound that is named as a salt. The source made the active and inactive calls. The rule behind the calls is not given here.

The species entered for series [1] is Rattus norvegicus. In words: Displacement of [3H]-BTX-B from neuronal voltage-gated sodium channel in rat cerebral cortex synaptoneurosomes at 40 uM. Format: tissue-based. The gist of the method: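 Single-concentration screen at 40 μM. Rat forebrain membranes with [3H]-batrachotoxin (30–60 Ci/mmol) in 50 mM HEPES pH 7.4 containing 130 mM choline chloride, 37 °C for 60 min. Rapid vacuum filtration onto glass fiber filters, and trapped radioactivity compared with control values to give percent displacement. Aconitine 1 μM as positive control.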

A short description of series [2]: Lipophilicity, log P of the compound. The settings on record: octanol/water. Format: physicochemical. The method, boiled down:
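logP calculated with a chemical properties tool, not measured.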

Series [3] in a line: Displacement of [3H]-BTX-B from neuronal voltage-gated sodium channel in rat cerebral cortex synaptoneurosomes. Format: tissue-based. The gist of the method: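 Rat forebrain membranes incubated with [3H]-batrachotoxin (30–60 Ci/mmol) in 50 mM HEPES pH 7.4 with 130 mM choline chloride, 37 °C, 60 min. Stopped by rapid vacuum filtration onto glass fiber filters, and filter radioactivity compared with control. Percent inhibition at 5–7 concentrations spanning the IC50, each in triplicate. IC50 by Probit analysis of the concentration versus percent binding curve. Aconitine 1 μM as positive control.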
On the technique in general: Loss of bound radioactivity is the signal in a displacement assay; it reports binding, not function.

The target in series [4] is Sodium channel protein type 2 subunit alpha (Homo sapiens) (UniProt Q99250). In words: Inhibition of human Nav1.2 channel expressed in HEK293 cells assessed as blocked of sodium current elicited at +10 mV for 12 mins from holding potential -100 mV at 100 uM measured after washout by patch clamp method. Type of series: cell-based. The settings on record: in the assay text read “12 ms” for “12 mins”. The method, boiled down:
(§1)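 Whole-cell patch clamp on HEK293 cells stably expressing human Nav1.2, grown in DMEM/F12 with 10% FBS, penicillin/streptomycin and G418 at 37 °C, 5% CO2. Step to +10 mV for 12 ms from −100 mV holding. Pipette contains CsCl/BAPTA (pH 7.4); bath contains 130 mM NaCl (pH 7.4). DMSO at most 0.3%, 20–22 °C, ≥75% series-resistance compensation. Compound at 100 μM, followed by washout; n = 4.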
In general terms: In patch-clamp work, channel activity is measured electrically.

Series [5] has the same target. Nature of the series: Inhibition of human Nav1.2 channel expressed in HEK293 cells assessed as blocked of sodium current elicited at +10 mV for 12 mins from holding potential -100 mV at 100 uM by patch clamp method. Format: cell-based. Further details: scale not given: the % may be the effect or the level left. Particulars: in the assay text read “12 ms” for “12 mins”. The gist of the method: as §1

Sodium channel protein type 2 subunit alpha (Homo sapiens), sequence (Q99250 whole entry, looked up): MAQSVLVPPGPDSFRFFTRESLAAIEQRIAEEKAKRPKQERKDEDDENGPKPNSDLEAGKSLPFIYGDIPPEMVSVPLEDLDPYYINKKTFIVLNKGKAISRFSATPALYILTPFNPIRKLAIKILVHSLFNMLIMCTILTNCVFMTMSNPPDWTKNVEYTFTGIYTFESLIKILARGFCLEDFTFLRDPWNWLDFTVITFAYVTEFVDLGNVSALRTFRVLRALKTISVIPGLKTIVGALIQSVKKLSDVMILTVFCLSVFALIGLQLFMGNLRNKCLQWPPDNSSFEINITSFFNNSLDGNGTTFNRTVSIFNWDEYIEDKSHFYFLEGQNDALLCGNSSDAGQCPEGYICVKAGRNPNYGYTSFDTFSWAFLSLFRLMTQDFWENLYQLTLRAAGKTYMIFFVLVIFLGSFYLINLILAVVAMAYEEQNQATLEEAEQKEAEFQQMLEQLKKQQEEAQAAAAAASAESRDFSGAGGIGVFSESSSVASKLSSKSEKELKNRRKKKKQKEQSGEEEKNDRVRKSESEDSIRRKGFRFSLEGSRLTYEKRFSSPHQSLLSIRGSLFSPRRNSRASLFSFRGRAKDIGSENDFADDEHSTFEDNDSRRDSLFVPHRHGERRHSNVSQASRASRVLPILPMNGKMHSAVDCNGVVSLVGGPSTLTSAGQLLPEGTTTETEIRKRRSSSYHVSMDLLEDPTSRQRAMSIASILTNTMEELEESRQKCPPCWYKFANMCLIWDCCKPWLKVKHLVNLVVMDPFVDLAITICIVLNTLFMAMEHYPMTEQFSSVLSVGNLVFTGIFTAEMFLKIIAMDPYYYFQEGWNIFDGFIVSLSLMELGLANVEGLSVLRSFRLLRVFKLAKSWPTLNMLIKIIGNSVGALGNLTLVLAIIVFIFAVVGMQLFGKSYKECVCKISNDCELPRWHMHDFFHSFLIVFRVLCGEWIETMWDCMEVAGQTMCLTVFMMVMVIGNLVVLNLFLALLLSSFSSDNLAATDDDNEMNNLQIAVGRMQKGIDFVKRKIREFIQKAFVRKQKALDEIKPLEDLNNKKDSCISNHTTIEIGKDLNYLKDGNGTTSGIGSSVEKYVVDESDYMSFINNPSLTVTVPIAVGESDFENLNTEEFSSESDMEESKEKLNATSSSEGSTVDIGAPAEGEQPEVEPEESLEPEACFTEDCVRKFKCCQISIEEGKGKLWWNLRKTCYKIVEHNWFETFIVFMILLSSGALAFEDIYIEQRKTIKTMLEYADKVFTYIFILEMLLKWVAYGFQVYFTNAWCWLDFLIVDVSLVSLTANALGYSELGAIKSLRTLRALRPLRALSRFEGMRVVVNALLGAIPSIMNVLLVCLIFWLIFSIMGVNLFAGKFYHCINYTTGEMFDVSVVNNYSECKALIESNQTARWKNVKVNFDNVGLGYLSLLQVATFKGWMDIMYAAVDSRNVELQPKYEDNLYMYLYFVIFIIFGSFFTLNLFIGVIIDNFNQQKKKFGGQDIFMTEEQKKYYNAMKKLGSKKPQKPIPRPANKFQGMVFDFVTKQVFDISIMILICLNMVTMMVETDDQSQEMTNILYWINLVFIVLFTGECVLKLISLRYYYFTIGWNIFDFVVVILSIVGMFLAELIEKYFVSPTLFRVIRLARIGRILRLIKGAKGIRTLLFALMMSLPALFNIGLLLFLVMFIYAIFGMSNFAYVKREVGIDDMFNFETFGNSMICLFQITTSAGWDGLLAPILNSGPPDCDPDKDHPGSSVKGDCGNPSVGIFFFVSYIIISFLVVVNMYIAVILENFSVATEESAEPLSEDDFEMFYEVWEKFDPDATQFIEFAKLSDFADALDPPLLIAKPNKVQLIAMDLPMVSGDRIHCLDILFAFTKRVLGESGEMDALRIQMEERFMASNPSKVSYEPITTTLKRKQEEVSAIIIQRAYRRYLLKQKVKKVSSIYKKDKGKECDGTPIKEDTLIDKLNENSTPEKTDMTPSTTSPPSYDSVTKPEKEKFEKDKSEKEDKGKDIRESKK

Regarding `CCCCCCC1(c2cc(C)c(NC(=O)CN(CC)CC)c(C)c2)NC(=O)NC1=O` (stereo unspecified), in series [1], the Activity came out at 68%. As for `CCOc1ccc(C(=O)OCCN(CC)CC)cc1` [PARETHOXYCAINE], the logP (usually a log measure of how a compound divides between an organic and an aqueous phase) in series [2] was 2.74. Also, the 50% inhibitory concentration (IC50) – broadly, the midpoint of a concentration-inhibition curve – in series [3] worked out at 24 µM. For the compound `CC1CCCCN1CCCOC(=O)c1ccccc1` (stereo unspecified) [PIPEROCAINE], the logP in series [2] was 3.01. For the same compound, the IC50 in series [3] turned out to be 12.9 µM. For the compound `O=C1NC(=O)C2(CCc3ccccc32)N1` (stereo unspecified), the IC50 in series [3] was determined as 2110 µM.

Take `O=C1NC(=O)C(c2ccccc2)(c2ccccc2)N1` [PHENYTOIN]: the IC50 in series [3] is 40 µM. Compound `CCCN(CC)C(CC)C(=O)Nc1c(C)cccc1C` (stereo unspecified) [ETIDOCAINE] showed a logP in series [2] of 3.87. `CCCC1(c2ccccc2)NC(=O)NC1=O` (stereo unspecified): in series [3], the half-inhibitory concentration (IC50) amounted to 162 µM. For the compound `CCN(CC)CC(=O)Nc1ccc(C2(c3ccccc3)NC(=O)NC2=O)cc1` (stereo unspecified), the Activity in series [1] came to 50%.

In turn, `CCOC(=O)c1ccc(N)cc1` [BENZOCAINE] returned a logP in series [2] of 1.39. Besides, the IC50 in series [3] amounted to 910 µM.

In series [2], `CCCCCCCCC1(c2ccccc2)NC(=O)NC1=O` (stereo unspecified) had a logP of 4.96. The compound further showed an IC50 in series [3] of 5 µM. In series [3], `CCCCC1(c2ccccc2C)NC(=O)NC1=O` (stereo unspecified) registered an IC50 of 225 µM. `CCCNC(C)C(=O)Nc1ccccc1C` (stereo unspecified) [PRILOCAINE] came in with a logP in series [2] of 2.18. The IC50 in series [3] turned out to be 53.7 µM.

`CCCOc1ccc(C(=O)OCCN(CC)CC)cc1N` [PROPARACAINE] yielded a logP in series [2] of 2.42. The IC50 in series [3] came to 2 µM. Compound `O=C1NC(=O)C2(CCCc3ccccc32)N1` (stereo unspecified) returned an IC50 in series [3] of 851 µM. In series [2], `CCCOc1cc(N)ccc1C(=O)OCCN(CC)CC` [PROPOXYCAINE HYDROCHLORIDE] had a logP of 2.42. The IC50 in series [3] worked out at 24 µM.

Take `CCCCCCCC(O)(C(N)=O)c1cc(C)c(NC(=O)CN(CC)CC)c(C)c1` (stereo unspecified): in series [4], the outcome was inactive. Also, the Activity in series [5] was found to be 67.7%; in series [1], 83%. Compound `O=C1C(c2ccccc2)N2CCCCCN1C2=O` (stereo unspecified) showed a logP in series [2] of 2.51. This compound also had an IC50 in series [3] of 427 µM. On the same counts, the results for `CCN(CC)CCOC(=O)c1ccc(N)cc1` [PROCAINE] are 2.53 and 110 µM. In series [3], `O=C1NC(=O)C2(CCCCc3ccccc32)N1` (stereo unspecified) came in with an IC50 of 251 µM. As to `CCN(CC)CC(=O)Nc1c(C)cc(C(O)(C(N)=O)c2ccccc2)cc1C` (stereo unspecified), in series [1], the Activity was determined as 16%. In the case of `CCCCC1(c2ccccc2)NC(=O)NC1=O` (stereo unspecified), the IC50 in series [3] stood at 103 µM. In series [1], `CCCCCCCC1(c2cc(C)c(NC(=O)CN(CC)CC)c(C)c2)NC(=O)NC1=O` (stereo unspecified) registered an Activity of 71%. `CCCCCCCCCC1(c2cc(C)c(NC(=O)CN(CC)CC)c(C)c2)NC(=O)NC1=O` (stereo unspecified) returned an Activity in series [1] of 69%.

Take `COC(=O)[C@H]1[C@@H](OC(=O)c2ccccc2)C[C@@H]2CC[C@H]1N2C` [COCAINE]: in series [2], the logP is 1.82. This compound yielded an IC50 in series [3] of 49 µM. On to `O=C1NC(=O)C(c2ccccc2)(C2CCCCC2)N1` (stereo unspecified), for which the IC50 in series [3] worked out at 58 µM.

The compound `O=C1NC(=O)C2(CCCCCc3ccccc32)N1` (stereo unspecified) displayed an IC50 in series [3] of 251 µM.

As to `CCCCNc1ccc(C(=O)OCCN(C)C)cc1` [TETRACAINE], in series [2], the logP was determined as 3.27. On to `CCN(CC)CC(=O)Nc1ccc(C(O)(C(N)=O)c2ccccc2)cc1` (stereo unspecified), for which, in series [1], the Activity was 4%. Take `CCCCCCCCCC(O)(C(N)=O)c1cc(C)c(NC(=O)CN(CC)CC)c(C)c1` (stereo unspecified): the Activity in series [1] was found to be 63%.

In turn, `CCCCCCCC(O)(C(N)=O)c1ccccc1` (stereo unspecified) gave a half-inhibitory concentration (IC50) in series [3] of 9 µM. `CCCCCC1(c2ccccc2)NC(=O)N(C)C1=O` (stereo unspecified): the logP in series [2] was 2.96. Further, the IC50 in series [3] turned out to be 39 µM. Compound `CCCCC1(c2ccc(C)cc2)NC(=O)NC1=O` (stereo unspecified) had an IC50 in series [3] of 95 µM. `CCCCCCCC1(c2ccccc2)NC(=O)NC1=O` (stereo unspecified): in series [3], the IC50 came out at 5 µM.

In series [3], `CC12C(=O)NC(=O)N1CCc1ccccc12` (stereo unspecified) returned an IC50 of 250 µM. In turn, `CC(CNC1CCCCC1)OC(=O)c1ccccc1` (stereo unspecified) [HEXYLCAINE] returned a logP in series [2] of 3.34. Moreover, the IC50 in series [3] came out at 7.1 µM. The compound `CCN(CC)CC(=O)Nc1c(C)cc(C2(c3ccccc3)NC(=O)NC2=O)cc1C` (stereo unspecified) yielded an Activity in series [1] of 49%. In the case of `CCCCOc1cc(C(=O)NCCN(CC)CC)c2ccccc2n1` [DIBUCAINE], in series [2], the logP worked out at 3.77. `CCN1C(=O)NC(=O)C1(C)c1ccccc1` (stereo unspecified): the IC50 in series [3] amounted to 720 µM. As for `CCCCCCC1(c2ccccc2)NC(=O)NC1=O` (stereo unspecified), the IC50 in series [3] was determined as 13 µM. In series [2], `O=C1C(c2ccccc2)N2CCCCN1C2=O` (stereo unspecified) came in with a logP of 2.01. The IC50 in series [3] is 700 µM. In the case of `CCCCC1(c2cccc(C)c2)NC(=O)NC1=O` (stereo unspecified), in series [3], the IC50 came out at 58 µM.
